Measured values pooled from the literature.
Compare with care: the assays were run in different laboratories.
Organism: Escherichia coli
Observed: microbial growth

Structure (SMILES) | test | system | setting | MIC
CC(=O)C1=NN(c2ccc([N+](=O)[O-])cc2)C(=C(C#N)C(=O)c2ccc(Nc3cnccn3)cc2)S1 | broth dilution | ATCC10536 |  | 6.25 µg/mL
C[C@H]1COc2c(N3CCN(C)CC3)c(F)cc3c(=O)c(C(=O)O)cn1c23 |  |  |  | ≤ 0.12 µg/mL
N=c1sc(C(=O)c2ccc(Nc3cnccn3)cc2)nn1-c1ccccc1 | broth dilution | ATCC10536 |  | 50 µg/mL
CCN(CC)c1ccc(C=NNC(=O)c2ccc(Cl)cc2)c(O)c1 | broth dilution | ATCC25922 |  | > 256 µg/mL
Cc1ccc2[nH]nc(-c3nnc(Nc4cc(Cl)cc(Br)c4)s3)c2c1 |  | ATCC25922 |  | 228 µg/mL
c1ccc(CSc2nc3ccc(-c4ccccc4)cc3cc2CNCCC2CCN(C3CCCC3)CC2)cc1 | broth dilution |  |  | 16 µg/mL
CO/N=C(\C(=O)N[C@@H]1C(=O)N2C(C(=O)O)=CCS[C@H]12)c1csc(N)n1 | broth dilution | ATCC25922 |  | 0.125 µg/mL
[H]/N=C(\N/C(=N/[H])NCCCCCCNC(=N)NC(=N)Nc1ccc(Cl)cc1)Nc1ccc(Cl)cc1 |  |  |  | 0.5 µM
COc1ccc(N2N=C(C(=O)c3ccc(Nc4cnccn4)cc3)SC2=C(C#N)C#N)cc1 | broth dilution | ATCC10536 |  | 6.25 µg/mL
C[C@@H](O)[C@H]1C(=O)N2C(C(=O)O)=C(S[C@@H]3CN[C@H](C(=O)N(C)C)C3)[C@H](C)[C@H]12 |  |  |  | ≤ 0.25 µg/mL
O=C(N[C@H](CO)[C@H](O)c1ccc([N+](=O)[O-])cc1)C(Cl)Cl | broth dilution | ATCC10536 |  | 3.12 µg/mL
CCN(CC)c1ccc(C=NC(=O)c2ccc3ccccc3c2)c(O)c1 | broth dilution | ATCC25922 |  | > 256 µg/mL
CN(C)c1cc(NC(=O)CNC(C)(C)C)c(O)c2c1C[C@H]1C[C@H]3[C@H](N(C)C)C(O)=C(C(N)=O)C(=O)[C@@]3(O)C(O)=C1C2=O |  |  |  | ≤ 0.5 µg/mL
COc1ccc2ccc(O)c(/C=N/[C@H]3CCCC[C@H]3/N=C/c3ccc(-c4ccccc4)cc3O)c2c1 | broth dilution |  |  | > 40 µM
Cc1ccc2[nH]nc(-c3nnc(Nc4ccc(C(F)(F)F)cc4)s3)c2c1 |  | ATCC25922 |  | 43.3 µg/mL
CCN1CCC(CCNCc2cc3cc(OC)c(OC)c(OC)c3nc2SCc2ccccc2)CC1 | broth dilution |  |  | > 128 µg/mL
C[C@@H](O)[C@H]1C(=O)N2C(C(=O)O)=C(SCCN=CN)C[C@H]12 |  |  |  | ≤ 0.25 µg/mL
Cc1ccc2[nH]nc(-c3nnc(Nc4ccc(Cl)c(Br)c4)s3)c2c1 |  | ATCC25922 |  | 247 µg/mL
CN(Cc1cnc2nc(N)nc(N)c2n1)c1ccc(C(=O)N[C@@H](CCC(=O)O)C(=O)O)cc1 | broth dilution | BW25113 | 18 h | > 250 µg/mL
c1ccc(CSc2nc3ccccc3cc2CNCc2ccc(CN3CCCC3)cc2)cc1 | broth dilution |  |  | > 128 µg/mL
COc1ccc2ccc(O)c(/C=N/[C@H]3CCCC[C@H]3/N=C/c3ccc(OCCN4CCCCC4)cc3O)c2c1 | broth dilution |  |  | > 40 µM

Structure (SMILES) | test | system | setting | MIC
CC1(C)S[C@@H]2[C@H](NC(=O)[C@H](N)c3ccccc3)C(=O)N2[C@H]1C(=O)O | broth dilution | ATCC25922 |  | 4 µg/mL
Cc1ccc2[nH]nc(-c3nnc(Nc4ccc(O)cc4)s3)c2c1 |  | ATCC25922 |  | 64.7 µg/mL
CO[C@H]1/C=C/O[C@@]2(C)Oc3c(C)c(O)c4c(O)c(c(/C=N/N5CCN(C)CC5)c(O)c4c3C2=O)NC(=O)/C(C)=C\C=C\[C@H](C)[C@H](O)[C@@H](C)[C@@H](O)[C@@H](C)[C@H](OC(C)=O)[C@@H]1C | broth dilution |  |  | 8 µM
CC[C@H]1OC(=O)[C@H](C)[C@@H](O[C@H]2C[C@@](C)(OC)[C@@H](O)[C@H](C)O2)[C@H](C)[C@@H](O[C@@H]2O[C@H](C)C[C@H](N(C)C)[C@H]2O)[C@](C)(O)C[C@@H](C)CN(C)[C@H](C)[C@@H](O)[C@]1(C)O |  | ATCC25922 |  | < 98 µg/mL
COc1ccc2ccc(O)c(/C=N/[C@H]3CCCC[C@H]3/N=C/c3c(O)cccc3F)c2c1 | broth dilution |  |  | > 40 µM
CCN1CCC(CCNCc2cc3cc(-c4ccccc4)ccc3nc2SCc2ccccc2)CC1 | broth dilution |  |  | 8 µg/mL
CC(=O)OCC1=C(C(=O)O)N2C(=O)[C@@H](NC(=O)Cc3cccs3)[C@H]2SC1 | broth dilution | ATCC10536 |  | 3.12 µg/mL
[H]/N=C(/N)N[C@H]1[C@H](O)[C@@H](O)[C@H](O[C@@H]2O[C@@H](C)[C@](O)(C=O)[C@H]2O[C@@H]2O[C@@H](CO)[C@H](O)[C@@H](O)[C@@H]2NC)[C@@H](N/C(N)=N\[H])[C@@H]1O | broth dilution | ATCC25 ATCC25922 |  | 20 µg/mL
CN1CCN(CCNCc2cc3cc(Br)ccc3nc2SCc2ccccc2)CC1 | broth dilution |  |  | 16 µg/mL
O=C(O)c1cn(C2CC2)c2cc(N3CCNCC3)c(F)cc2c1=O | broth dilution | ATCC25922 |  | 4 µg/mL
O=C1/C(=C/c2ccc3ccccc3c2O)NC(=S)N1c1ccccc1 | broth dilution | ATCC25 ATCC25922 |  | 16 µg/mL
COc1cc2cc(CNCCN3CCN(C)CC3)c(SCc3ccccc3)nc2c(OC)c1OC | broth dilution |  |  | > 128 µg/mL
C[C@@H](O)[C@H]1C(=O)N2C(C(=O)O)=C(S[C@@H]3CN[C@H](C(=O)N(C)C)C3)[C@H](C)[C@H]12 | broth dilution | ATCC25922 |  | < 0.5 µg/mL
Cc1ccc2[nH]nc(-c3nnc(Nc4ccc(F)cc4Cl)s3)c2c1 |  | ATCC25922 |  | 72.8 µg/mL
O=C(O)c1cn(C2CC2)c2cc(N3CCNCC3)c(F)cc2c1=O | broth dilution | ATCC25922 | 16 h | 0.1 µM
CC1(C)S[C@@H]2[C@H](NC(=O)[C@H](N)c3ccccc3)C(=O)N2[C@H]1C(=O)O | broth dilution | ATCC25922 | 12 h | 8 µg/mL
Brc1ccc2nc(SCc3ccccc3)c(CNCc3ccc(CN4CCCC4)cc3)cc2c1 | broth dilution |  |  | > 128 µg/mL
C[C@H]1COc2c(N3CCN(C)CC3)c(F)cc3c(=O)c(C(=O)O)cn1c23 |  | ATCC25922 | drug-resistant strain | ≤ 0.03 µg/mL
N[C@@H](Cc1c[nH]c2ccc(Cl)cc12)C(=O)O |  | MG1655 | 18 h | > 200 µM
COc1cc(Cc2cnc(N)nc2N)cc(OC)c1OC | broth dilution | BW25113 | 18 h | 0.25 µg/mL
Cc1ccc2[nH]nc(-c3nnc(Nc4ccc(C)c(C)c4)s3)c2c1 |  | ATCC25922 |  | 124 µg/mL
